Measured values reported in ChEMBL document CHEMBL4411337, “2-Aminothiazole Derivatives as Selective Allosteric Modulators of the Protein Kinase CK2. 1. Identification of an Allosteric Binding Site” (J Med Chem, 2019).
One block for each molecule: values may come before it. Activity calls are given as the source filed them. The calls are words filed in the database; no cut-off is given here.

Experiments:
[1] = target: T1, Casein kinase II subunit alpha (Homo sapiens, UniProt P68400); assay: Inhibition of recombinant human GST-tagged CK2alpha at 10 uM in presence of ATP by radiometric kinase assay relative to control
Method in brief: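 Radiometric assay of CK2α with 100 μM ATP. Single-concentration percent inhibition at 10 μM relative to control. Values are the mean of ≥2 experiments.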
Target sequence in this assay (P68400 whole entry, looked up): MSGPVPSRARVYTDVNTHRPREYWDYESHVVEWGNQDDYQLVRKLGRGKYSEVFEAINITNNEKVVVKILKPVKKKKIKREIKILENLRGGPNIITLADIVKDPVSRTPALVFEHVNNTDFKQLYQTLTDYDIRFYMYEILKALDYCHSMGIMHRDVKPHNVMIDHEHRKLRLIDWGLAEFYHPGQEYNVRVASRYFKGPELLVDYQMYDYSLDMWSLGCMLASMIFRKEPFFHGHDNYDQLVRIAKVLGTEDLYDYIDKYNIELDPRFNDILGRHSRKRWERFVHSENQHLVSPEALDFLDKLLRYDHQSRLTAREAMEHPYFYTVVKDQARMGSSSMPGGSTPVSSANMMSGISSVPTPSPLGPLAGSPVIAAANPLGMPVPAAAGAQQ

[2] = target: Mast/stem cell growth factor receptor Kit (Homo sapiens) (UniProt P10721); assay: Inhibition of cKIT (unknown origin) assessed as residual activity at 50 uM relative to control
Method in brief: (§1)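 Profiling panel of 44 human kinases. ATP set to each kinase's Km. Run in duplicate; duplicates within 15–17% of each other.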

[3] = target: Muscle, skeletal receptor tyrosine-protein kinase (Homo sapiens) (UniProt O15146); assay: Inhibition of MUSK (unknown origin) assessed as residual activity at 50 uM relative to control
Method in brief: (§2)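 Selectivity profiling against a panel of 44 human kinases. For each kinase, ATP was set to that kinase's Km. Values are residual activity in duplicate assays.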

[4] = target: Rho-associated protein kinase 1 (Homo sapiens) (UniProt Q13464); assay: Inhibition of ROCK1 (unknown origin) assessed as residual activity at 50 uM relative to control; method in brief: as §1
[5] = target: Casein kinase I isoform gamma-1 (Homo sapiens) (UniProt Q9HCP0); assay: Inhibition of CK1gamma1 (unknown origin) assessed as residual activity at 50 uM relative to control; method in brief: as §2
[6] = target: Platelet-derived growth factor receptor alpha (Homo sapiens) (UniProt P16234); assay: Inhibition of PDGFRalpha (unknown origin) assessed as residual activity at 50 uM relative to control; method in brief: as §2
Chain of Platelet-derived growth factor receptor alpha (Homo sapiens) (P16234 whole entry): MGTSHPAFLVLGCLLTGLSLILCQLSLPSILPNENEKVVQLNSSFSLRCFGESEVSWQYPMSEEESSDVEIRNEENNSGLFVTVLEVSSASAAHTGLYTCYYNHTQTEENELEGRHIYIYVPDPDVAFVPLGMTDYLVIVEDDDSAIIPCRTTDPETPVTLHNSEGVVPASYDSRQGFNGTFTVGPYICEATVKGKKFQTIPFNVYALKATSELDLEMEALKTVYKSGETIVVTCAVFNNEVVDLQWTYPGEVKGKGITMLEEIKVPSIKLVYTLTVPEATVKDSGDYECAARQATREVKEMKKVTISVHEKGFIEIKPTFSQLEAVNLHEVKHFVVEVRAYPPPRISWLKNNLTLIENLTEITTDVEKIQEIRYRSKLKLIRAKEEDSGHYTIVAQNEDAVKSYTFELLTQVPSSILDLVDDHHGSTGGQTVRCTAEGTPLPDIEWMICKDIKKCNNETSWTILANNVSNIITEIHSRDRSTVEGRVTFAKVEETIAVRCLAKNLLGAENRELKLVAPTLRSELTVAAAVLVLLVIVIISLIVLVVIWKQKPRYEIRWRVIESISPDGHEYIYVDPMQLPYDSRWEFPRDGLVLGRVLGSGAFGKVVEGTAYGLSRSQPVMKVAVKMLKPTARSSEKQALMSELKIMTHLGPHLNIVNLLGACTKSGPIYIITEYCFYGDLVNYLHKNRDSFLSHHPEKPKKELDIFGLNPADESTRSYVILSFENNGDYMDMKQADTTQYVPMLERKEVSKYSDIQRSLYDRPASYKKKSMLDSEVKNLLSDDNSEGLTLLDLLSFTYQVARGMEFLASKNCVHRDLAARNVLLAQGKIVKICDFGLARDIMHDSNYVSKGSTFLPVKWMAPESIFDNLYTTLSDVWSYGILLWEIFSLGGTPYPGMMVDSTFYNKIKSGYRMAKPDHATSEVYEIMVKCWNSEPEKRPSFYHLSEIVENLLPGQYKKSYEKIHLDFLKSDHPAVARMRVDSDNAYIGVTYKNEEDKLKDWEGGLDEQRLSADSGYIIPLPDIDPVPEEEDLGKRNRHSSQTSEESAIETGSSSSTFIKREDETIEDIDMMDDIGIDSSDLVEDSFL

[7] = target: Receptor-interacting serine/threonine-protein kinase 2 (Homo sapiens) (UniProt O43353); assay: Inhibition of RIPK2 (unknown origin) assessed as residual activity at 50 uM relative to control; method in brief: as §1
[8] = target: Homeodomain-interacting protein kinase 3 (Homo sapiens) (UniProt Q9H422); assay: Inhibition of HIPK3 (unknown origin) assessed as residual activity at 50 uM relative to control; method in brief: as §2
[9] = target: Epidermal growth factor receptor (Homo sapiens) (UniProt P00533); assay: Inhibition of EGFR (unknown origin) assessed as residual activity at 50 uM relative to control; method in brief: as §2
[10] = target: Serine/threonine-protein kinase pim-1 (Homo sapiens) (UniProt P11309); assay: Inhibition of PIM1 (unknown origin) assessed as residual activity at 50 uM relative to control; method in brief: as §2
[11] = target: Activin receptor type-1 (Homo sapiens) (UniProt Q04771); assay: Inhibition of ALK2 (unknown origin) assessed as residual activity at 50 uM relative to control; method in brief: as §2
[12] = target: Dual specificity protein kinase CLK2 (Homo sapiens) (UniProt P49760); assay: Inhibition of CLK2 (unknown origin) assessed as residual activity at 50 uM relative to control; method in brief: as §2
[13] = target: Dual specificity protein kinase CLK3 (Homo sapiens) (UniProt P49761); assay: Inhibition of CLK3 (unknown origin) assessed as residual activity at 50 uM relative to control; method in brief: as §2
[14] = target: MAP kinase-interacting serine/threonine-protein kinase 1 (Homo sapiens) (UniProt Q9BUB5); assay: Inhibition of MNK1 (unknown origin) assessed as residual activity at 50 uM relative to control; method in brief: as §2
[15] = target: Serine/threonine-protein kinase haspin (Homo sapiens) (UniProt Q8TF76); assay: Inhibition of haspin (unknown origin) assessed as residual activity at 50 uM relative to control; method in brief: as §1
[16] = target: Glycogen synthase kinase-3 beta (Homo sapiens) (UniProt P49841); assay: Inhibition of GSK3beta (unknown origin) assessed as residual activity at 50 uM relative to control; method in brief: as §2
[17] = target: Tyrosine-protein kinase ABL1 (Homo sapiens) (UniProt P00519); assay: Inhibition of ABL (unknown origin) assessed as residual activity at 50 uM relative to control; method in brief: as §2
[18] = target: Homeodomain-interacting protein kinase 2 (Homo sapiens) (UniProt Q9H2X6); assay: Inhibition of HIPK2 (unknown origin) assessed as residual activity at 50 uM relative to control; method in brief: as §2
[19] = target: Cyclin-dependent kinase 1/cyclin B1 (Homo sapiens) (UniProt P06493+P14635); assay: Inhibition of CDK1/cyclin B (unknown origin) assessed as residual activity at 50 uM relative to control; type: protein-complex assay; method in brief: as §2
Chain of Cyclin-dependent kinase 1/cyclin B1 (Homo sapiens) (P06493 whole entry, looked up): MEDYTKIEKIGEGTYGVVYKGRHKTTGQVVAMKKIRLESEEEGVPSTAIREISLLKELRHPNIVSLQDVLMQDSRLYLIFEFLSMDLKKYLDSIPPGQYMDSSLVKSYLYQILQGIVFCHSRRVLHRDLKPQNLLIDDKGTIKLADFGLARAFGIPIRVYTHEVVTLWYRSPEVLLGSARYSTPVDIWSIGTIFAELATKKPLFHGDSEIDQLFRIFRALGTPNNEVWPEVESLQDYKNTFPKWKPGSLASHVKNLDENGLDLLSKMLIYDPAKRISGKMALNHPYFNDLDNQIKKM
Chain of Cyclin-dependent kinase 1/cyclin B1 (Homo sapiens) (P14635 whole entry, looked up): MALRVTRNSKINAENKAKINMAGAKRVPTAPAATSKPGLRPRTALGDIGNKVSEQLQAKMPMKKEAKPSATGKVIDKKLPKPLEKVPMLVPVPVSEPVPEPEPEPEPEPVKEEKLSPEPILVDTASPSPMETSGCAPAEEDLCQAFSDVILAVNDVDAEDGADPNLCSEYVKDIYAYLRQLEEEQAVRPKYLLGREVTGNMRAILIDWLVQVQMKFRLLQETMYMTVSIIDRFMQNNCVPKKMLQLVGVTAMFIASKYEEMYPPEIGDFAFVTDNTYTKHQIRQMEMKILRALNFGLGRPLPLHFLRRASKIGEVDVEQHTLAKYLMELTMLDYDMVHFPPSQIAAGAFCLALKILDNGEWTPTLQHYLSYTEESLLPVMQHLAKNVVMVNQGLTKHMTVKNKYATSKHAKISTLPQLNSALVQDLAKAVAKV

[20] = target: Ephrin type-A receptor 4 (Homo sapiens) (UniProt P54764); assay: Inhibition of EPHA4 (unknown origin) assessed as residual activity at 50 uM relative to control; method in brief: as §2
Chain of Ephrin type-A receptor 4 (Homo sapiens) (P54764 whole entry): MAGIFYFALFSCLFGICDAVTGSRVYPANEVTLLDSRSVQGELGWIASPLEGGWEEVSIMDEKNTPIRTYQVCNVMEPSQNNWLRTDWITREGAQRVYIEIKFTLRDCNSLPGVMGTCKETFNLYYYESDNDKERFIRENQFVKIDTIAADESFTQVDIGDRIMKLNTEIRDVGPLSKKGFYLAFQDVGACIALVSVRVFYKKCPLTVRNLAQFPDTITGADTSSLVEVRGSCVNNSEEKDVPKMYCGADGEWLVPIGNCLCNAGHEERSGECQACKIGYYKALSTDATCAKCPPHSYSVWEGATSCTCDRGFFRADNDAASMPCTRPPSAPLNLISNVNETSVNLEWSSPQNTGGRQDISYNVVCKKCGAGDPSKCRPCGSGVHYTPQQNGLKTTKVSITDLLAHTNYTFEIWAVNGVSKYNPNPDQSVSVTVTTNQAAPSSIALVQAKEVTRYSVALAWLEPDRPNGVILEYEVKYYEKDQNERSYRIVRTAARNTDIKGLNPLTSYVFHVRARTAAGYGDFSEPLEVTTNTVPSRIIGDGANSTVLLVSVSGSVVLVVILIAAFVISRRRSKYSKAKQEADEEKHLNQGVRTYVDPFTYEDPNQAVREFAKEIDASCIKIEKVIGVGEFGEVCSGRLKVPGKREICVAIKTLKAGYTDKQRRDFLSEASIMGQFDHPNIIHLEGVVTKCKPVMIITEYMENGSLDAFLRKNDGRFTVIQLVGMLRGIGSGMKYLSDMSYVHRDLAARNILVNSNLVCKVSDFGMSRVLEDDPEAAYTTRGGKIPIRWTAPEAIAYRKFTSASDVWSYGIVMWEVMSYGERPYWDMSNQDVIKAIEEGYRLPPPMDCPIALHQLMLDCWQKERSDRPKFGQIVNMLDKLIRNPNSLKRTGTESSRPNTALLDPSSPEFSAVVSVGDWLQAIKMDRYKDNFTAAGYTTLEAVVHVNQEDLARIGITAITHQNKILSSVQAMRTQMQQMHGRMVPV

[21] = target: Dual specificity protein kinase CLK1 (Homo sapiens) (UniProt P49759); assay: Inhibition of CLK1 (unknown origin) assessed as residual activity at 50 uM relative to control; method in brief: as §2
[22] = target: Protein kinase C alpha type (Homo sapiens) (UniProt P17252); assay: Inhibition of PKCalpha (unknown origin) assessed as residual activity at 50 uM relative to control; method in brief: as §1
[23] = target: Myosin light chain kinase 2, skeletal/cardiac muscle (Homo sapiens) (UniProt Q9H1R3); assay: Inhibition of MLCK2 (unknown origin) assessed as residual activity at 50 uM relative to control; method in brief: as §2
Chain of Myosin light chain kinase 2, skeletal/cardiac muscle (Homo sapiens) (Q9H1R3 whole entry): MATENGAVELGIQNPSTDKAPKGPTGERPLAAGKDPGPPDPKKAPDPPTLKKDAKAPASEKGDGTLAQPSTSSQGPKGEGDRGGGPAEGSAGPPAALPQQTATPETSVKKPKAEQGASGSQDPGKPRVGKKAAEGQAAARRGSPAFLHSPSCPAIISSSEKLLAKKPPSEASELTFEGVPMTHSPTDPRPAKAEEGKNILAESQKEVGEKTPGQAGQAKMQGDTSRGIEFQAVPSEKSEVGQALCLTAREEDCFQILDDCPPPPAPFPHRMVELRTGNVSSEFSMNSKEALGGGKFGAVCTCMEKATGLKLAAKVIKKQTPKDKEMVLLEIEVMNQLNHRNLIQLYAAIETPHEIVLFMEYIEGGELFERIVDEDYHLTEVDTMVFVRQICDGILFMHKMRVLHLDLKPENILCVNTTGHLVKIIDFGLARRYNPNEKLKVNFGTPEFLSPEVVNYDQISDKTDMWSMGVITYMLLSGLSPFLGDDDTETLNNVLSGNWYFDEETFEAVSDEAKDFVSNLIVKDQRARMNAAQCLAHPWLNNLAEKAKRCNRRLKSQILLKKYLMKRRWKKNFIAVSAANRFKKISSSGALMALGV

[24] = target: Serine/threonine-protein kinase TBK1 (Homo sapiens) (UniProt Q9UHD2); assay: Inhibition of TBK1 (unknown origin) assessed as residual activity at 50 uM relative to control; method in brief: as §1
Chain of Serine/threonine-protein kinase TBK1 (Homo sapiens) (Q9UHD2 whole entry): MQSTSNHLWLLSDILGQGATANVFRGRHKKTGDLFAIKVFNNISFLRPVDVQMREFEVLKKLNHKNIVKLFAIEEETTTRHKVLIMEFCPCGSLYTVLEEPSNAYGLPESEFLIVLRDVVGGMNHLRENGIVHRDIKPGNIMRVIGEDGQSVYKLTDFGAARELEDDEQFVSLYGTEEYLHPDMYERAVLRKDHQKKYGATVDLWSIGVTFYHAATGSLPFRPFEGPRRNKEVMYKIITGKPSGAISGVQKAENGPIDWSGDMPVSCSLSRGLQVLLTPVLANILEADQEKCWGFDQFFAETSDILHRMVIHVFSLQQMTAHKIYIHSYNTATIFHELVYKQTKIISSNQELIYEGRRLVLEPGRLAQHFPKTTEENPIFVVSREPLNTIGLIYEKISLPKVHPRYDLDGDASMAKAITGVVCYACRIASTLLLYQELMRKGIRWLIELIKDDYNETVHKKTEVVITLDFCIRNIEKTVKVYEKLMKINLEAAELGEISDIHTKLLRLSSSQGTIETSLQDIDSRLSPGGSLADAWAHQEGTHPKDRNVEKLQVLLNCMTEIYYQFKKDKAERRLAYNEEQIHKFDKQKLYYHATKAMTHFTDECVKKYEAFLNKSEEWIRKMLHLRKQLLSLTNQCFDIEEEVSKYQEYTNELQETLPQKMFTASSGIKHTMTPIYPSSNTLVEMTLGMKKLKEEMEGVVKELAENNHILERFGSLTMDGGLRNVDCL

[25] = target: Tyrosine-protein kinase JAK2 (Homo sapiens) (UniProt O60674); assay: Inhibition of JAK2 (unknown origin) assessed as residual activity at 50 uM relative to control; method in brief: as §2
[26] = target: Dual specificity mitogen-activated protein kinase kinase 1 (Homo sapiens) (UniProt Q02750); assay: Inhibition of MEK1 (unknown origin) assessed as residual activity at 50 uM relative to control; method in brief: as §2
[27] = target: Serine/threonine-protein kinase Chk2 (Homo sapiens) (UniProt O96017); assay: Inhibition of CHK2 (unknown origin) assessed as residual activity at 50 uM relative to control; method in brief: as §2
[28] = target: Cyclin-dependent kinase 2/cyclin E1 (Homo sapiens) (UniProt P24864+P24941); assay: Inhibition of CDK2/cyclin E (unknown origin) assessed as residual activity at 50 uM relative to control; type: protein-complex assay; method in brief: as §2
[29] = target: Dual specificity tyrosine-phosphorylation-regulated kinase 1A (Homo sapiens) (UniProt Q13627); assay: Inhibition of DYRK1A (unknown origin) assessed as residual activity at 50 uM relative to control; method in brief: as §2
[30] = target: Dual specificity protein kinase CLK4 (Homo sapiens) (UniProt Q9HAZ1); assay: Inhibition of CLK4 (unknown origin) assessed as residual activity at 50 uM relative to control; method in brief: as §2
[31] = target: Death-associated protein kinase 3 (Homo sapiens) (UniProt O43293); assay: Inhibition of DAPK3 (unknown origin) assessed as residual activity at 50 uM relative to control; method in brief: as §2
[32] = target: T1, Casein kinase II subunit alpha; assay: Inhibition of recombinant human GST-tagged CK2alpha in presence of ATP by radiometric kinase assay
Target sequence in this assay (P68400 whole entry): as the sequence (P68400 whole entry, looked up) above

[33] = target: Casein kinase II alpha/beta (Homo sapiens) (UniProt P67870+P68400); assay: Inhibition of recombinant human GST-tagged CK2alpha2/CK2beta2 at 15 uM in presence of ATP by radiometric kinase assay; type: protein-complex assay
[34] = target: T1, Casein kinase II subunit alpha; assay: Inhibition of recombinant human GST-tagged CK2alpha at 15 uM in presence of varying ATP levels by radiometric kinase assay
Target sequence in this assay (P68400 whole entry, looked up): as above

[35] = target: T1, Casein kinase II subunit alpha; assay: Inhibition of recombinant human GST-tagged CK2alpha at 15 uM in presence of varying substrate levels by radiometric kinase assay
Target sequence in this assay (P68400 whole entry, looked up): as above

[36] = target: T1, Casein kinase II subunit alpha; assay: Non-ATP competitive binding affinity to GST-tagged CK2alpha (unknown origin) assessed as melting temperature at 50 uM by temperature-dependent circular dichroism (reference value: […] degC)
Target sequence in this assay (P68400 whole entry, looked up): as above

[37] = Solubility of the compound in water; type: physicochemical; conditions: buffer
[38] = target: T1, Casein kinase II subunit alpha; assay: Competitive binding affinity to CK2alpha (1 to 335 residues) (unknown origin) at 10 uM by native mass spectrometry
Method in brief: (§3)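 Native nESI-MS of CK2α residues 1–335 (10 μM) after buffer exchange into 0.50 M ammonium acetate pH 8.5 with 5% (v/v) DMSO. […] Capillary was 1.6–2.0 kV, cone 30–90 V, collision 10 V, source 20 °C; CsI calibration. Ligand binding was read from the charge-state spectra.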
Target sequence in this assay (P68400 whole entry, looked up): as above

[39] = target: T1, Casein kinase II subunit alpha; assay: Competitive binding affinity to CK2alpha (1 to 335 residues) (unknown origin) at 10 uM in presence of IP6 by nESI-MS analysis
Target sequence in this assay (P68400 whole entry, looked up): as above

[40] = target: T1, Casein kinase II subunit alpha; assay: Competitive binding affinity to CK2alpha (1 to 335 residues) (unknown origin) at 10 uM in presence of IP6 by native mass spectrometry; method in brief: as §3
[41] = target: T1, Casein kinase II subunit alpha; assay: Competitive binding affinity to CK2alpha (1 to 335 residues) (unknown origin) at 10 uM in presence of IP6 by nESI-MS analysis; method in brief: as §3
[42] = target: T1, Casein kinase II subunit alpha; assay: Binding affinity to CK2alpha (unknown origin) at 500 uM in presence of kinase inhibitor CX-4945 by STD-based NMR spectroscopy
Method in brief: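 STD NMR at 600 MHz and 293 K in PBS pH 7.3 with 10 mM NaCl, 2 mM MgCl2 and 10% D2O. […] On-resonance protein saturation was at 0.6 ppm for 2 s. STD factors were normalized so the highest STD factor is 100%.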

[43] = target: T1, Casein kinase II subunit alpha; assay: Mixed-type inhibition of recombinant human GST-tagged CK2alpha in presence of ATP by Lineweaver-Burk plot analysis
Target sequence in this assay (P68400 whole entry): as the sequence (P68400 whole entry, looked up) above

Activity [2]: 116% | Activity [3]: 90% | Activity [4]: 107% | Activity [5]: 31% | Activity [6]: 102% | Activity [7]: 86% | Activity [8]: 82% | Activity [9]: 106% | Activity [10]: 57% | Activity [11]: 34% | Activity [12]: 67% | Activity [13]: 86% | Activity [14]: 101% | Activity [15]: 55% | Activity [16]: 29% | Activity [17]: 69% | Activity [18]: 57% | Activity [19]: 78% | Activity [20]: 27% | Activity [21]: 80% | Activity [22]: 92% | Activity [23]: 39% | Activity [24]: 75% | Activity [25]: 98% | Activity [26]: 95% | Activity [27]: 72% | Activity [28]: 107% | Activity [29]: 79% | Activity [30]: 39%
SMILES: O=C(O)c1ccc(Nc2nc(-c3cccc(Br)c3)cs2)cc1
Activity [31]: 104%

inhibition [1]: 27%
SMILES: O=[N+]([O-])c1cccc(-c2csc(Nc3ccccc3)n2)c1

inhibition [1]: 9%
SMILES: COC(=O)c1ccc(Nc2nc(-c3cccc([N+](=O)[O-])c3)cs2)cc1

IC50 [32]: 27.7 µM | inhibition [33]: Active | inhibition [34]: Active | inhibition [35]: Active
SMILES: O=C(O)c1cccc(Nc2nc(-c3cccc([N+](=O)[O-])c3)cs2)c1

The remaining lines, values behind:

SMILES: O=C(O)c1ccc(Nc2nccs2)cc1
inhibition [1]: 0%

SMILES: O=C(O)c1ccc(Nc2nc(-c3ccccc3)cs2)cc1
IC50 [32]: 9 µM | Tm [36]: 50.3 °C | solubility [37]: Soluble | Activity [38]: Active | Activity [39]: Active | Activity [40]: inactive | Activity [41]: Active | Activity [42]: Active | Ki [43]: 1.1 µM

SMILES: O=C(O)c1ccc(Nc2nc(-c3ccccn3)cs2)cc1
solubility [37]: Soluble
